Published values from different studies.
Target: Broad substrate specificity ATP-binding cassette transporter ABCG2 (ABCG2, Homo sapiens, UniProt Q9UNQ0)
Sequence (Q9UNQ0 1-655, as in one of the studies): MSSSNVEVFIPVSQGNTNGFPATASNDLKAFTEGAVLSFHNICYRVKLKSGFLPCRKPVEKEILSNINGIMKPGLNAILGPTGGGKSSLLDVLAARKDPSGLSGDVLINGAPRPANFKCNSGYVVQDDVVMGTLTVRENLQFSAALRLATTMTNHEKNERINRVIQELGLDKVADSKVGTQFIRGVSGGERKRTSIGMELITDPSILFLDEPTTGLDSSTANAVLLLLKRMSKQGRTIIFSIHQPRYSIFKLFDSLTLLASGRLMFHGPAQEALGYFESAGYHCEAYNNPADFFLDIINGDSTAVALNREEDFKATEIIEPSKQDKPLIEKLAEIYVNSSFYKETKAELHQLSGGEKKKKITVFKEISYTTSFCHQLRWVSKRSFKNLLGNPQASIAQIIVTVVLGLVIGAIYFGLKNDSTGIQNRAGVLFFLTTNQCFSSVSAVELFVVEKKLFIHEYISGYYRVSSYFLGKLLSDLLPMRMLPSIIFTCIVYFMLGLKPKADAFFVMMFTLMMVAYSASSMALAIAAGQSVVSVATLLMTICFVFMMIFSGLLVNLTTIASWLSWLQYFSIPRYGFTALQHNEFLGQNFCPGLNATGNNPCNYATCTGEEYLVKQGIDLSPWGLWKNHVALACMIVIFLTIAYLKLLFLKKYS

| test | test system | conditions | endpoint | value | SMILES |
| --- | --- | --- | --- | --- | --- |
| transporter uptake, inhibitor | – | cell membranes | Ki | 0.56 µM | CC(=O)c1cc(C(=O)N[C@@H](C)Cn2ccc(-c3ccc(C#N)c(Cl)c3)n2)[nH]n1 |
| transporter uptake, inhibitor | Caco-2 | 100 µM, 2 h | inhibition | 92% | O=c1cc(-c2ccccc2)oc2cc(O)cc(O)c12 |
| transporter uptake, inhibitor | – | cell membranes | Ki | 4 µM | C=C[C@@H]1C[C@]1(NC(=O)[C@@H]1C[C@@H]2CN1C(=O)[C@H](C(C)(C)C)NC(=O)O[C@@H]1C[C@H]1CCCCCc1nc3ccc(OC)cc3nc1O2)C(=O)NS(=O)(=O)C1CC1 |
| ligand displacement | – | 10 µM | inhibition | ~55% | N#C/C(=C/c1cc(Cl)cc(Cl)c1)c1cccnc1 |
| transporter uptake, inhibitor | Caco-2 | 3 µM, 2 h | inhibition | 18% | O=C(O)CSc1nnc(Br)n1-c1ccc(C2CC2)c2ccccc12 |
| – | dog, MDCK-MDR1 | – | Papp B→A | 13.3 ×10⁻⁶ cm/s | C[C@@H](C(=O)N1Cc2c(-c3ccc(C(=O)N4CCCc5ccccc54)cc3)cnn2C[C@@H]1C)c1ccccc1 |
| transporter uptake, inhibitor | MDCK-II | 10 µg/mL | inhibition | 13% | CN(C(=O)n1cnc(-c2ccc[n+]([O-])c2)c1)C1CCCCC1 |
| – | dog, MDCK-MDR1 | – | Papp B→A | 11.9 ×10⁻⁶ cm/s | CC(C)[C@H]1Cn2ncc(-c3ccc(C(=O)N4CCCc5ccccc54)cc3)c2CN1C(=O)Cc1ccccc1 |
| transporter uptake, inhibitor | – | – | IC50 | 7.6 µM | CN(CCC(=O)O)C(=O)c1ccc2c(c1)CC[C@@H]1[C@@H]2CC[C@]2(C)C(c3cncc(F)c3)=CC[C@@H]12 |
| – | Caco-2 | 1 µM, 2 h, pH 7.4 | Papp A→B | 5.51 ×10⁻⁶ cm/s | C/C(O)=C(\C#N)C(=O)Nc1ccc(C(F)(F)F)cc1 |
